Experimental data taken from ChEMBL document CHEMBL1157793, “Synthesis and antitumor activity of 1,5-disubstituted 1,2,4-triazoles as cis-restricted combretastatin analogues” (J Med Chem, 2010).
pIC50: −log10 of the molar value. Activity calls are given as the source filed them. No cut-off for these calls is given here.

Legend:
HeLa [1] = assay: Antiproliferative activity against human HeLa cells after 72 hrs by MTT assay; type: functional, cell-based
A549 = assay: Antiproliferative activity against human A549 cells after 72 hrs by MTT assay; type: functional, cell-based; settings: A549, 72 h
HL-60 = assay: Antiproliferative activity against human HL60 cells after 72 hrs by MTT assay; type: functional, cell-based; settings: HL-60, 72 h
Jurkat [2] = assay: Antiproliferative activity against human Jurkat cells after 72 hrs by MTT assay; type: functional, cell-based
Outline: (§1)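 Cells seeded at 8×10^3 per well (Jurkat, HL-60, K562 in RPMI-1640; MCF7, A549, HeLa in DMEM; all with 10% FBS, penicillin/streptomycin), incubated 18 h at 37 °C, 5% CO2, then exposed to compound at varying concentrations in complete medium for 72 h.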

K562 = assay: Antiproliferative activity against human K562 cells after 72 hrs by MTT assay; type: functional, cell-based; settings: K562, 72 h; outline: as §1
MCF7 = assay: Antiproliferative activity against human MCF7 cells after 72 hrs by MTT assay; type: functional, cell-based; settings: MCF7, 72 h
[3] = Inhibition of bovine brain tubulin polymerization after 20 mins by turbidimetry; set-up: species or system Bos taurus
Outline: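 Bovine brain tubulin (10 µM) preincubated with varying compound concentrations in glutamate buffer at 30 °C, chilled to 0 °C, 0.4 mM GTP added, then warmed to 30 °C in spectrophotometer; assembly followed by turbidity at 350 nm.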

Bos taurus [4] = species on record: Bos taurus; assay: Displacement of [3H]colchicine from bovine tubulin at 1 uM
Outline: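 [3H]Colchicine binding inhibition measured with reaction mixtures of 1 µM tubulin, 5 µM [3H]colchicine and 1 µM test compound.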

HeLa [5] = assay: Cell cycle arrest in human HeLa cells assessed as increase in accumulation of cells at G2/M phase after 24 hrs by propidium iodide staining-based flow cytometry; type: functional
Outline: (§2)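 5×10^5 exponentially growing cells treated with compound (7–250 nM range for 24 h; 30 nM for 24 and 48 h), collected, fixed in ice-cold 70% ethanol, lysed with buffer containing RNase A and 0.1% Triton X-100, PI-stained, and DNA content analysed by flow cytometry; phase distribution from DNA histograms. Mean ± SEM of three independent experiments.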

HeLa [6] = assay: Cell cycle arrest in human HeLa cells assessed as decrease in accumulation of cells at G1 phase at 7 to 250 nM after 24 hrs by propidium iodide staining-based flow cytometry; type: functional; outline: as §2
HeLa [7] = assay: Cell cycle arrest in human HeLa cells assessed as decrease in accumulation of cells at S phase at 7 to 250 nM after 24 hrs by propidium iodide staining-based flow cytometry; type: functional; outline: as §2
Jurkat [8] = assay: Cell cycle arrest in human Jurkat cells assessed as increase in accumulation of cells at G2/M phase at 7 to 250 nM after 24 hrs by propidium iodide staining-based flow cytometry; type: functional; outline: as §2
Jurkat [9] = assay: Cell cycle arrest in human Jurkat cells by accumulation of cells at G2/M phase at 7 to 250 nM after by propidium iodide staining-based flow cytometry; type: functional; settings: TDE = time-dependent effect; outline: as §2
Jurkat [10] = assay: Cell cycle arrest in human Jurkat cells assessed as accumulation of cells at SubG1 phase at 7 to 250 nM after 24 hrs by propidium iodide staining-based flow cytometry; type: functional; outline: as §2
Jurkat [11] = assay: Induction of apoptosis in human Jurkat cells assessed as increase in annexin-V positive cells after 24 to 72 hrs by annexin-V-FITC and propidium iodide staining based flow cytometry; type: functional, cell-based
Jurkat [12] = assay: Induction of apoptosis in human Jurkat cells assessed as depolarization of mitochondrial membrane potential measured as annexin-V positive cells at 50 nM after 24 hrs by annexin-V-FITC and propidium iodide staining based flow cytometry (reference value: 3.0%); type: functional
Jurkat [13] = assay: Induction of apoptosis in human Jurkat cells assessed as depolarization of mitochondrial membrane potential measured as annexin-V positive cells at 50 nM after 48 hrs by annexin-V-FITC and propidium iodide staining based flow cytometry (reference value: 3.0%); type: functional
Jurkat [14] = assay: Induction of apoptosis in human Jurkat cells assessed as depolarization of mitochondrial membrane potential measured as annexin-V positive cells at 50 nM after 72 hrs by annexin-V-FITC and propidium iodide staining based flow cytometry (reference value: 3.0%); type: functional
Jurkat [15] = assay: Induction of apoptosis in human Jurkat cells assessed as increase in ROS production at 50 nM by HE staining based flow cytometry; type: functional, cell-based; settings: TDE = time-dependent effect
Outline: (§3)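 After 24, 48, 72 h with 50 nM compound, Jurkat cells resuspended in HBSS with 2.5 µM HE or 0.1 µM H2DCFDA, 30 min at 37 °C, washed, and read by flow cytometry (excitation 488 nm; emission 585 nm HE, 530 nm DCF). Mean ± SEM of three independent experiments.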

Jurkat [16] = assay: Induction of apoptosis in human Jurkat cells assessed as increase in ROS production at 50 nM by H2DCFDA staining based flow cytometry; type: functional, cell-based; settings: TDE = time-dependent effect; outline: as §3
Jurkat [17] = assay: Induction of apoptosis in human Jurkat cells assessed as activation of caspase-3 at 50 nM by flow cytometry; type: functional, cell-based; settings: TDE = time-dependent effect
Outline: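 Jurkat cells exposed to 50 nM compound for 24, 48 and 72 h, fixed in Cytofix buffer 20 min, washed in Perm/Wash, stained 30 min with FITC-conjugated anti-human active caspase-3 fragment antibody; percentage of positive cells by flow cytometry, mean ± SEM of three experiments.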

Jurkat [18] = assay: Induction of apoptosis in human Jurkat cells assessed as increase in PARP cleavage at 50 nM after 24 hrs by immunoblot method; type: functional, cell-based
Outline: (§4)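 Jurkat cells given 50 nM compound for varying times, washed in cold PBS, lysed on ice 30 min, cleared at 15000g, 4 °C; 20 µg protein run on 7.5–15% SDS-PAGE, blotted to PVDF, probed 2 h at room temperature with rabbit anti-PARP or anti-Bcl-2 (1:1000), peroxidase secondary, ECL detection; β-actin reprobe as loading control.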

Jurkat [19] = assay: Induction of apoptosis in human Jurkat cells assessed as decrease in Bcl2 expression at 50 nM after 24 to 72 hrs by immunoblot method; type: functional, cell-based; outline: as §4
HeLa [20] = assay: Cell cycle arrest in human HeLa cells by accumulation of cells at G2/M phase at 30 nM after 48 hrs by propidium iodide staining-based flow cytometry (reference value: 12%)
Gallus gallus = species on record: Gallus gallus; assay: Inhibition of vascular sprouts in chick embryo aorta assessed as vascular disruption at 10 uM after 30 mins by microscopy; type: functional, tissue-based
Outline: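 Aortic arches from day-14 chick embryos sliced, embedded in Matrigel with complete medium; endothelial sprouts formed over 24–48 h. Compound added at various concentrations and vascular channels imaged before and 30 min after addition.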

Bos taurus [21] = species on record: Bos taurus; assay: Ratio of IC50 for comberestastatin-A4 to IC50 for drug for inhibition of bovine brain tubulin polymerization after 20 mins by turbidimetry
HUVEC [22] = assay: Induction of apoptosis in HUVEC expressing GFP assessed as formation of membrane blebs at 0.5 uM to 10 uM after 30 mins by confocal microscopy; settings: Homo sapiens
HUVEC [23] = assay: Induction of apoptosis in HUVEC expressing GFP assessed as decrease in GFP-positive cell area at 0.5 uM to 10 uM after 30 mins by confocal microscopy; set-up: scale not given: the % may be the effect or the level left

CCOc1ccc(-c2ncnn2-c2cc(OC)c(OC)c(OC)c2)cc1Cl
pIC50 (HeLa [1]): 8.22
pIC50 (A549): 8.00
pIC50 (HL-60): 8.52
pIC50 (Jurkat [2]): 8.52
pIC50 (K562): 7.70
pIC50 (MCF7): 7.77
pIC50 [3]: 5.82
Activity (Bos taurus [4]): 75%
Activity (HeLa [5]): Dose-dependent effect
Activity (HeLa [6]): Active
Activity (HeLa [7]): Active
Activity (Jurkat [8]): Active
Activity (Jurkat [9]): tde
Activity (Jurkat [10]): Active
Activity (Jurkat [11]): Active
Activity (Jurkat [12]): Active
Activity (Jurkat [13]): Active
Activity (Jurkat [14]): Active
Activity (Jurkat [15]): tde
Activity (Jurkat [16]): tde
Activity (Jurkat [17]): tde
Activity (Jurkat [18]): Active
Activity (Jurkat [19]): Active
Activity (HeLa [20]): 70%

CCOc1ccc(-c2ncnn2-c2cc(OC)c(OC)c(OC)c2)cc1
Activity (Gallus gallus): Active
pIC50 (HeLa [1]): 7.82
pIC50 (A549): 7.00
pIC50 (HL-60): 7.70
pIC50 (Jurkat [2]): 8.30
pIC50 (MCF7): 7.30
pIC50 [3]: 6.12
Ratio IC50 (Bos taurus [21]): 2
Activity (Bos taurus [4]): 86%
Activity (HeLa [5]): Dose-dependent effect
Activity (HeLa [6]): Active
Activity (HeLa [7]): Active
Activity (Jurkat [8]): Active
Activity (Jurkat [9]): tde
Activity (Jurkat [10]): Active
Activity (Jurkat [11]): Active
Activity (Jurkat [12]): 14.4%
Activity (Jurkat [13]): 28.4%
Activity (Jurkat [14]): 44.5%
Activity (Jurkat [15]): tde
Activity (Jurkat [16]): tde
Activity (Jurkat [17]): tde
Activity (Jurkat [18]): Active
Activity (Jurkat [19]): Active
Activity (HUVEC [22]): Active
Activity (HUVEC [23]): 30%
Activity (HeLa [20]): 70%
